Experiments:
Mus musculus [1] = assay: Prevention of tetrabenazine induced ptosis in mice following i.p. administration.; assay type: functional; settings: ip
In short: (§1)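 Mice given compound ip in 1% methylcellulose (10 mL/kg), 30 min before tetrabenazine 40 mg/kg base ip; solvent+TBZ control per test. Ptosis scored 30 min after TBZ (+1 min) as 100/50/0% (closed/half/open), not normalized.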

[2] = Therapeutic index (TI), ratio of LD50 and ED50 (TBZ) in mice after i.p. administration; settings: mouse, in vivo, ip
[3] = Partition coefficient (logP); assay type: physicochemical; settings: octanol/water
Rattus norvegicus [4] = species on record: Rattus norvegicus; assay: Compound was tested for inhibition of uptake of [3H]dopamine (DA) into rat corpus striatum, in vitro.; assay type: functional
In short: (§2)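 Rat brain synaptosomes (Whittaker method) incubated with labelled monoamine (1 × 10^-7 mol final) at 37 °C with or without drug. [14C]NE and [14C]5-HT uptake in Krebs-Henseleit bicarbonate pH 7.4 with 11 mmol glucose; [3H]DA uptake in phosphate buffer, corpus striatum synaptosomes. Time: 5 min whole brain, 10 min hypothalamus. Nonspecific binding at 0 °C; membrane filtration, scintillation counting; IC50 from 3–4 concentrations, at least triplicate.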

Rattus norvegicus [5] = assay: Ability to inhibit re uptake of [14C]-5-HT in synaptosomes from rat whole brain, was determined 1 h after intraperitoneal administration of 80 mg of compound.; assay type: functional
In short: (§3)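 Ex vivo/in vitro: rats dosed orally or ip, killed 1 h later; whole-brain synaptosomes from a pool of n=3 rats; [14C]NE or [14C]5-HT uptake (Krebs-Henseleit bicarbonate, pH 7.4, 11 mmol glucose; 1 × 10^-7 mol labelled amine, 37 °C, 5 min), filtration, scintillation counting; quadruplicate determinations, mean ± SD as % of control-animal uptake.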

Rattus norvegicus [6] = species on record: Rattus norvegicus; assay: Compound was tested for inhibition of uptake of [14C]norepinephrine (NE) into rat brain hypothalamus, in vitro.; assay type: functional; in short: as §2
Rattus norvegicus [7] = assay: Ability to inhibit re uptake of [14C]norepinephrine in synaptosomes from rat whole brain, was determined 1 hr after peroral administration of 80 mg of compound.; assay type: functional; in short: as §3
Rattus norvegicus [8] = species on record: Rattus norvegicus; assay: Compound was tested for inhibition of uptake of [14C]5-HT (5-HT) into rat whole brain, in vitro.; assay type: functional; in short: as §2
Rattus norvegicus [9] = assay: Ability to inhibit re uptake of [14C]5-HT in synaptosomes from rat whole brain, was determined 1 h after peroral administration of 80 mg of compound.; assay type: functional, organism-based; in short: as §3
[10] = Acute toxicity in mice, after intraperitoneal administration.; assay type: organism-based; settings: mouse, in vivo, ip
In short: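 Mice, groups of 10, given compound suspended in 1% methylcellulose ip at 10 mL/kg, then housed with food and water ad libitum. Observed hourly up to 6 h; deaths recorded at 24 and 48 h.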

[11] = Compound was tested for acute toxicity in mice, after intravenous administration of the compound.; assay type: organism-based; settings: mouse, in vivo
Mus musculus [12] = assay: Prevention of tetrabenazine (TBZ)-induced ptosis in mice after intraperitoneal administration.; assay type: functional, organism-based; in short: as §1
Mus musculus [13] = assay: Enhancement of spontaneous motor activity (SMA) in mice after oral administration of 0.3 mg/kg of the compound. Accumulated motility counts during second hour of observation, was reported.; assay type: functional
Mus musculus [14] = species on record: Mus musculus; assay: Percent enhancement of spontaneous motor activity (SMA) was observed. Accumulated motility counts during first hour of observation, was reported.; assay type: functional
Mus musculus [15] = species on record: Mus musculus; assay: Percent enhancement of spontaneous motor activity (SMA) was observed. Accumulated motility counts during second hour of observation, was reported.; assay type: functional
Mus musculus [16] = assay: Enhancement of spontaneous motor activity (SMA) in mice after oral administration of 1 mg/kg of the compound. Accumulated motility counts during second hour of observation, was reported.; assay type: functional
Mus musculus [17] = assay: Enhancement of spontaneous motor activity (SMA) in mice after oral administration of 1 mg/kg of the compound. Accumulated motility counts during first hour of observation, was reported.; assay type: functional
Mus musculus [18] = species on record: Mus musculus; assay: Percent enhancement of spontaneous motor activity (SMA) was observed. Accumulated motility counts during one hour of observation, was reported.; assay type: functional
Mus musculus [19] = assay: Prevention of tetrabenazine (TBZ) induced ptosis in mice after intraperitoneal administration; b denotes 'No activity detected up to a dose of one-fifth of the LD ip in mice; assay type: functional, organism-based; in short: as §1

Structure (SMILES) | ED50 (Mus musculus [1]) [mg/kg] | selectivity ratio [2] | IC50 (Rattus norvegicus [4]) [nM] | IC50 (Rattus norvegicus [6]) [nM] | IC50 (Rattus norvegicus [8]) [nM] | LD50 [10] [mg/kg] | other results
Nc1ccc([C@@H]2c3cc(O)ccc3[C@H]3NCCC[C@@H]23)cc1 | 0.1 | 1500 | 46 | 15 | 1600 | 150 | logP [3]: 1.91; Uptake (Rattus norvegicus [5]): > 90%; Uptake (Rattus norvegicus [7]): > 90%; Uptake (Rattus norvegicus [9]): > 90%
COc1cc2c(cc1OC)[C@H]1NCCC[C@H]1[C@H]2c1cccnc1 |  |  |  |  |  |  | LD50 [11]: 30 mg/kg; ED50 (Mus musculus [12]): No activity detected up to a dose of 1/5 LD50 ip in mice
Nc1ccc([C@@H]2c3ccccc3[C@H]3NCCC[C@@H]23)cc1 | 0.1 | 500 | 44 | 7.4 | > 100000 | 50 | Basis motility (Mus musculus [13]): 5501; Exploration motility (Mus musculus [14]): -4; Basis motility (Mus musculus [15]): -7; Basis motility (Mus musculus [16]): 12001; Exploration motility (Mus musculus [17]): 7924; Exploration motility (Mus musculus [18]): 116
COc1ccc2c(c1)[C@H](c1ccc(C(C)C)cc1)[C@@H]1CCCN[C@H]21 |  |  |  |  |  | 37 | ED50 (Mus musculus [19]): No activity detected up to a dose of 1/5 LD50 ip in mice
